Measured values from ChEMBL document CHEMBL4665690, “Proversilins A-E, Drimane-Type Sesquiterpenoids from the Endophytic Aspergillus versicolor” (J Nat Prod, 2020).

Tests used:
Assay type in all cases: functional, cell-based
MCF7 = assay: Cytotoxicity against human MCF7 cells assessed as reduction in cell viability after 48 hrs by MTT assay; conditions: MCF7, 48 h
Method in brief: (§1)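 Cells exposed 48 h to compounds at 0.0625 to 40 μM, with cisplatin and paclitaxel as positive controls. Survival read by MTT, absorbance at 570 nm. Data are means of three replicates. IC50 derived from a standard dose–response curve fit.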

SW480 = assay: Cytotoxicity against human SW480 cells assessed as reduction in cell viability after 48 hrs by MTT assay; conditions: SW480, 48 h; method in brief: as §1
NCM460 = assay: Cytotoxicity against human NCM460 cells assessed as reduction in cell viability after 48 hrs by MTT assay; conditions: NCM460, 48 h; method in brief: as §1
SMMC-7721 = assay: Cytotoxicity against human SMMC-7721 cells assessed as reduction in cell viability after 48 hrs by MTT assay; conditions: SMMC-7721, 48 h; method in brief: as §1
A549 = assay: Cytotoxicity against human A549 cells assessed as reduction in cell viability after 48 hrs by MTT assay; conditions: A549, 48 h; method in brief: as §1
HL-60 = assay: Cytotoxicity against human HL-60 cells assessed as reduction in cell viability after 48 hrs by MTT assay; conditions: HL-60, 48 h; method in brief: as §1

Compound	IC50 (MCF7) [µM]	IC50 (SW480) [µM]	IC50 (NCM460) [µM]	IC50 (SMMC-7721) [µM]	IC50 (A549) [µM]	IC50 (HL-60) [µM]
CC(=O)O[C@H]1C(=O)[C@@]2(C)[C@H]([C@H](OC(=O)c3ccccc3)[C@]3(O)C[C@H](OC(=O)[C@H](O)[C@@H](NC(=O)c4ccccc4)c4ccccc4)C(C)=C1C3(C)C)[C@]1(OC(C)=O)CO[C@@H]1C[C@@H]2O [PACLITAXEL]	< 0.008	< 0.008	< 0.008	< 0.008	< 0.008	< 0.008
CC(=O)N[C@H](CC(=O)O[C@@H]1C[C@](C)(CO)[C@@H]2CCC3=C(COC3=O)[C@@]2(C)C1)c1ccccc1	> 40	> 40	> 40	> 40	> 40	> 40
C[C@]1(CO)CCC[C@]2(C)C3=C(CC[C@@H]12)C(=O)OC3	> 40	> 40	> 40	> 40	> 40	> 40
CC(=O)N[C@H](CC(=O)O[C@@H]1C[C@](C)(C=O)[C@@H]2CCC3=C(COC3=O)[C@@]2(C)C1)c1ccccc1	18.3	16.4	> 40	19.4	28.4	9.9
CC(=O)N[C@H](CC(=O)O[C@@H]1CC(C)(C)[C@@H]2CCC3=C(COC3=O)[C@@]2(C)C1)c1ccccc1	11.8	12.4	> 40	12.6	15	7.3
CC(=O)N[C@H](CC(=O)OC[C@@]1(C)CCC[C@]2(C)C3=C(CC[C@@H]12)C(=O)OC3)c1ccccc1	> 40	> 40	> 40	> 40	> 40	> 40
